{"source": "ChEMBL document CHEMBL1147215", "about": "“Novel 2-aminobenzothiazoles as selective neuronal nitric oxide synthase inhibitors” (Bioorg Med Chem Lett, 2007)"}
{"target": "Nitric oxide synthase 1 (Homo sapiens, UniProt P29475)", "sequence (P29475 whole entry)": "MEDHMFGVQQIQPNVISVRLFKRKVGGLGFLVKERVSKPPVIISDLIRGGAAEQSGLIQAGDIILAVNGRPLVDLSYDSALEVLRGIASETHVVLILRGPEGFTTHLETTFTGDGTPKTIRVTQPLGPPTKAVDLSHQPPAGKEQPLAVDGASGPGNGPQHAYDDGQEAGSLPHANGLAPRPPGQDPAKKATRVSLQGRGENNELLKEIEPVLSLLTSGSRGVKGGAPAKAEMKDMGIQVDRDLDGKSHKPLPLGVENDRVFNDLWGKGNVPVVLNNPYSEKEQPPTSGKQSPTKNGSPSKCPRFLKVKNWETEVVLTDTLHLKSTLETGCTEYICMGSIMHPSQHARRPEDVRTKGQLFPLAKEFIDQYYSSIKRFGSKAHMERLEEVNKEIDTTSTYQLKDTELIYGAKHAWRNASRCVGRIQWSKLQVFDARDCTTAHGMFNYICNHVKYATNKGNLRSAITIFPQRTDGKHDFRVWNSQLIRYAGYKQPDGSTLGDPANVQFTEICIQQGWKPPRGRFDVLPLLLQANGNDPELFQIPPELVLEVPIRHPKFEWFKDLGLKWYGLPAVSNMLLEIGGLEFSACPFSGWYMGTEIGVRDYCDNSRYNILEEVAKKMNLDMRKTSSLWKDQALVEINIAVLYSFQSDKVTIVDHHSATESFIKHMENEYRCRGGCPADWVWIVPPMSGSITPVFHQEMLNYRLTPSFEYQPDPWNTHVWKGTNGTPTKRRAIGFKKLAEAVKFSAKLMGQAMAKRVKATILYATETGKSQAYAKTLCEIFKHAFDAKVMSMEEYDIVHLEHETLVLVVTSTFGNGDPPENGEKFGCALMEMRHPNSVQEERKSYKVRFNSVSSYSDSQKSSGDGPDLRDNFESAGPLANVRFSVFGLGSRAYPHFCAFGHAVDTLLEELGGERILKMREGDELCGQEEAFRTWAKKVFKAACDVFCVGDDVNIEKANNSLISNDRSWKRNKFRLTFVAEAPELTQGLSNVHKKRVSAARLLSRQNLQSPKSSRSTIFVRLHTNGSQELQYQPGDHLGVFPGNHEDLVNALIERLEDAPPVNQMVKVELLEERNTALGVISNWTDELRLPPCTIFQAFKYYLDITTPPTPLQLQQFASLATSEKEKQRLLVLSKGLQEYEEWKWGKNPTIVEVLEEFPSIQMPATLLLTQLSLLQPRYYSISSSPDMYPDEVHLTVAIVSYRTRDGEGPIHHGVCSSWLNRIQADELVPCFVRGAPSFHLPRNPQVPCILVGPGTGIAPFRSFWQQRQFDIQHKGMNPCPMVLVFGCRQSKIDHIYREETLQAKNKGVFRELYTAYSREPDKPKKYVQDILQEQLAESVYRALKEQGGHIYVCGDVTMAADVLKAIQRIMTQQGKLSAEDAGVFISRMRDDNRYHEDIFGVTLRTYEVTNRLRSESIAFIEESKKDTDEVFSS", "assay": "Inhibition of human neuronal NOS activity", "units": {"IC50": "µM"}}
{"smiles": "N=C(Nc1ccc2nc(NC3CCOCC3)sc2c1)c1cccs1", "IC50": 2}
{"smiles": "N=C(Nc1ccc2nc(NCCc3ccccn3)sc2c1)c1cccs1", "IC50": 1.3}
{"smiles": "N=C(Nc1ccc2sc(N)nc2c1)c1cccs1", "IC50": 0.2}
{"smiles": "N=C(Nc1ccc2nc(NCCN3CCOCC3)sc2c1)c1cccs1", "IC50": 0.2}
{"smiles": "N=C(Nc1ccc2nc(NCCc3ccc(Br)cc3)sc2c1)c1cccs1", "IC50": 4.4}
{"smiles": "N=C(Nc1ccc2nc(NC3CCN(Cc4ccccc4)CC3)sc2c1)c1cccs1", "IC50": 0.5}
{"smiles": "CCSC(N)=Nc1ccc2sc(N)nc2c1", "IC50": 4.6}
{"target": "Nitric oxide synthase 1 (Rattus norvegicus, UniProt P29476)", "sequence (P29476 whole entry)": "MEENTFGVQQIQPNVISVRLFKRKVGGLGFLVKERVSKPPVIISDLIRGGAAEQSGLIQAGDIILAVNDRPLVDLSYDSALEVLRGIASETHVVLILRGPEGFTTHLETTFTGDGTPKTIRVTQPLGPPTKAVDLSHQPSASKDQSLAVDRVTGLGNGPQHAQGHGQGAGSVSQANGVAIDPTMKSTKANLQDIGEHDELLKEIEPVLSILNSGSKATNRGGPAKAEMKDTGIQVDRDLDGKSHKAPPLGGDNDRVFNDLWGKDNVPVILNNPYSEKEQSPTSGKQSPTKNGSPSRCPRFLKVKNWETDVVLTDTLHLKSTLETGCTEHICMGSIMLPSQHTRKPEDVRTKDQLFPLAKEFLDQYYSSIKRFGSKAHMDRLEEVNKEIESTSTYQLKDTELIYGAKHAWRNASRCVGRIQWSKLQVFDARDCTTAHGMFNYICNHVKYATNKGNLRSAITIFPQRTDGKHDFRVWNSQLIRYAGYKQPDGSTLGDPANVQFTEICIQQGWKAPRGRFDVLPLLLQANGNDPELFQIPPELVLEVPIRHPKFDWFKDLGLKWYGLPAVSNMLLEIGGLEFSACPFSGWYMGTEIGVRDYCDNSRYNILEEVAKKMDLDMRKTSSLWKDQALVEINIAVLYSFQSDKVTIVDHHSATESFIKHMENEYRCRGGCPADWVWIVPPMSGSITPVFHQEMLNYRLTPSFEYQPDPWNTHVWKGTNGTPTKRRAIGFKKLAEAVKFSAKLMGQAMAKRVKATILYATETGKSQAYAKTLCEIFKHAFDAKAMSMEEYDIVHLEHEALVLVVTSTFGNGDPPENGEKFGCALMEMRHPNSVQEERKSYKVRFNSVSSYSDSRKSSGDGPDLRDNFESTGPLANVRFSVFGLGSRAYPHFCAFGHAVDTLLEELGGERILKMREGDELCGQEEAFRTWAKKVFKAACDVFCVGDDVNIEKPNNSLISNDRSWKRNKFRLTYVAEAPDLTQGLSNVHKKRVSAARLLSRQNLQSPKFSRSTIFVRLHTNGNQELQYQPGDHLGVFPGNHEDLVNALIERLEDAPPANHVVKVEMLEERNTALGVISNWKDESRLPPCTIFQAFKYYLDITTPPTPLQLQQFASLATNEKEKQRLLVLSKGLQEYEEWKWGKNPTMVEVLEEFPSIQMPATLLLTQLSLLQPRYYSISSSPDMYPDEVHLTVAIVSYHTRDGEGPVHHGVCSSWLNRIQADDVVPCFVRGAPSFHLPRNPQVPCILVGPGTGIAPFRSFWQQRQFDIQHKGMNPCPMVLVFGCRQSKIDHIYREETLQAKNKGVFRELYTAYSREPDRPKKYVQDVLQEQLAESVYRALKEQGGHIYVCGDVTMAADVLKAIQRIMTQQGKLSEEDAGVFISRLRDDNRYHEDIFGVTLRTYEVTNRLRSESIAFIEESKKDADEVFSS", "assay": "Inhibition of rat neuronal NOS activity", "units": {"IC50": "µM"}}
{"smiles": "N=C(Nc1ccc2nc(NCCc3ccccn3)sc2c1)c1cccs1", "IC50": 0.05}
{"smiles": "N=C(Nc1ccc2nc(NCCc3ccc(Br)cc3)sc2c1)c1cccs1", "IC50": 4.7}
{"smiles": "N=C(Nc1ccc2nc(NC3CCN(Cc4ccccc4)CC3)sc2c1)c1cccs1", "IC50": 0.09}
{"target": "Nitric oxide synthase, inducible (Rattus norvegicus, UniProt Q06518)", "sequence (Q06518 whole entry, canonical isoform)": "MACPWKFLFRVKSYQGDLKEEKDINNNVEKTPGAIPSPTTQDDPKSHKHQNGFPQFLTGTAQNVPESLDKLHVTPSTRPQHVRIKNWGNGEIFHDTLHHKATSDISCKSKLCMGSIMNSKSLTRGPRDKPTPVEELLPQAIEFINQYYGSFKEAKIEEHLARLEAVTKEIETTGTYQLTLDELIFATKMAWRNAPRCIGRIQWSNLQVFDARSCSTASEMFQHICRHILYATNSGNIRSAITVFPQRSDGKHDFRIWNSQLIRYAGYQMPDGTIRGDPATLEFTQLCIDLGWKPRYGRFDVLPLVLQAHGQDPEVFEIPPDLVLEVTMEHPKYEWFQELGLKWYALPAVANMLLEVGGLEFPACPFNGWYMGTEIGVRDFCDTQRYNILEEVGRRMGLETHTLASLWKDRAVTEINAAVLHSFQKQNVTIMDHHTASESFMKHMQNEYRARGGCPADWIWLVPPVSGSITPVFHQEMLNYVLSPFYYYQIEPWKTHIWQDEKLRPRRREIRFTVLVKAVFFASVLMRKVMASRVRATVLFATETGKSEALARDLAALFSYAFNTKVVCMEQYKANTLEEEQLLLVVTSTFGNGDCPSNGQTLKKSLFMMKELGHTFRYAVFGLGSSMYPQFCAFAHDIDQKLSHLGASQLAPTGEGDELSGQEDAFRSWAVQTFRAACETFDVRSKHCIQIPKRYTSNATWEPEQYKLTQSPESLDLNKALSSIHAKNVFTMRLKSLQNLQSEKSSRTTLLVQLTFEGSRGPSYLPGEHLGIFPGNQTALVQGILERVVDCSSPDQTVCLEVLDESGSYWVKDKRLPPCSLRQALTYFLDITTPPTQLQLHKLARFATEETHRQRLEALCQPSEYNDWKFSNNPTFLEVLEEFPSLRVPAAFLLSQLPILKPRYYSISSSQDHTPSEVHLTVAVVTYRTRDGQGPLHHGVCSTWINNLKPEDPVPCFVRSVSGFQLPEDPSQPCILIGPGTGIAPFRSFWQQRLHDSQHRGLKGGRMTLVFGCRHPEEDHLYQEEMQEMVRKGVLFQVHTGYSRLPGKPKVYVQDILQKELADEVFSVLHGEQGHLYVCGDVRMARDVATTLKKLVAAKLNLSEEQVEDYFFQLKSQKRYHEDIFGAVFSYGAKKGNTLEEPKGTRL", "assay": "Inhibition of rat inducible NOS activity", "summary_of_the_method": "(§1)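 Rat NOS isoform activity read out as conversion of radiolabelled L-arginine to L-citrulline. Percent inhibition was measured in duplicate at 8–12 concentrations to give IC₅₀.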", "units": {"IC50": "µM"}}
{"smiles": "N=C(Nc1ccc2nc(NCCc3ccccn3)sc2c1)c1cccs1", "IC50": 25}
{"smiles": "N=C(Nc1ccc2nc(NCCN3CCOCC3)sc2c1)c1cccs1", "IC50": 44}
{"smiles": "N=C(Nc1ccc2nc(NC3CCN(Cc4ccccc4)CC3)sc2c1)c1cccs1", "IC50": 36}
{"target": "T1, Nitric oxide synthase 3 (Homo sapiens, UniProt P29474)", "T1 sequence (P29474 whole entry)": "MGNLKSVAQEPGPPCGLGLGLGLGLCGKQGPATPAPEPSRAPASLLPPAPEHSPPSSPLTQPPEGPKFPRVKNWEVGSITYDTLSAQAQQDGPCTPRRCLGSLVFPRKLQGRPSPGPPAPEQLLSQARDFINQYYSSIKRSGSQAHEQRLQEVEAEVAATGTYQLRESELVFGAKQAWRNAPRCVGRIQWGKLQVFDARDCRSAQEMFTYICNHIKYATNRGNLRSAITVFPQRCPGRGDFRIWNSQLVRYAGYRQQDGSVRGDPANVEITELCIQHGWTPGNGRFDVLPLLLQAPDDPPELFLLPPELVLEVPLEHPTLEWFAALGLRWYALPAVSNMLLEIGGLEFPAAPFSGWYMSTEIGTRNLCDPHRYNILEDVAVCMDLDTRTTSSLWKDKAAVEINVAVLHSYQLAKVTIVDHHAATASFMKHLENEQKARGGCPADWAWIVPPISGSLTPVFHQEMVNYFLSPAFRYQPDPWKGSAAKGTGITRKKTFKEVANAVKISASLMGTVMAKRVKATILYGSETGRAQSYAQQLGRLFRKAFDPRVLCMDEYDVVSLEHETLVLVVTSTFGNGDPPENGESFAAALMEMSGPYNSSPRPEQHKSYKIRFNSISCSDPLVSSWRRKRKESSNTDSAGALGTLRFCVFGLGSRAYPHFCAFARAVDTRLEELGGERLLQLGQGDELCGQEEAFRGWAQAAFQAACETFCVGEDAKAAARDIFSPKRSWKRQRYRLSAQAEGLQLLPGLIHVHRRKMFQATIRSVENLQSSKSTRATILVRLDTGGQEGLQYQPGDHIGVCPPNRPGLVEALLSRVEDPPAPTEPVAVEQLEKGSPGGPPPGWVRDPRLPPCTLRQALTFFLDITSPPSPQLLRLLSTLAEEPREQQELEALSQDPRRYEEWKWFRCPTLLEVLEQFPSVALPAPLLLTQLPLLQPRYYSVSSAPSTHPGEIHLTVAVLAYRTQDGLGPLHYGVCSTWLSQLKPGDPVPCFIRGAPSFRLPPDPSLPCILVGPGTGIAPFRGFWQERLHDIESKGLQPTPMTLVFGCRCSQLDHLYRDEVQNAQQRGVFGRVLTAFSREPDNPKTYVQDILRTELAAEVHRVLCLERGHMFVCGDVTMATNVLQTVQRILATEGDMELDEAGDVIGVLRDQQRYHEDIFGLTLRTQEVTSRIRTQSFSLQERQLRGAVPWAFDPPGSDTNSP", "assay": "Inhibition of human endothelial NOS activity", "summary_of_the_method": "(§2)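 Human NOS isoform activity read out as conversion of [³H]L-arginine to [³H]L-citrulline. Percent inhibition was measured at 8–12 inhibitor concentrations to derive IC₅₀.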", "units": {"IC50": "µM"}}
{"smiles": "N=C(Nc1ccc2nc(NC3CCOCC3)sc2c1)c1cccs1", "IC50": 16}
{"smiles": "N=C(Nc1ccc2nc(NCCc3ccccn3)sc2c1)c1cccs1", "IC50": 0.9}
{"smiles": "N=C(Nc1ccc2sc(N)nc2c1)c1cccs1", "IC50": 2.3}
{"smiles": "N=C(Nc1ccc2nc(NCCN3CCOCC3)sc2c1)c1cccs1", "IC50": 1.5}
{"smiles": "N=C(Nc1ccc2nc(NCCc3ccc(Br)cc3)sc2c1)c1cccs1", "IC50": 2.1}
{"smiles": "N=C(Nc1ccc2nc(NC3CCN(Cc4ccccc4)CC3)sc2c1)c1cccs1", "IC50": 6}
{"smiles": "CCSC(N)=Nc1ccc2sc(N)nc2c1", "IC50": 12}
{"target": "T2, Nitric oxide synthase 3 (Rattus norvegicus, UniProt Q62600)", "T2 sequence (Q62600 whole entry)": "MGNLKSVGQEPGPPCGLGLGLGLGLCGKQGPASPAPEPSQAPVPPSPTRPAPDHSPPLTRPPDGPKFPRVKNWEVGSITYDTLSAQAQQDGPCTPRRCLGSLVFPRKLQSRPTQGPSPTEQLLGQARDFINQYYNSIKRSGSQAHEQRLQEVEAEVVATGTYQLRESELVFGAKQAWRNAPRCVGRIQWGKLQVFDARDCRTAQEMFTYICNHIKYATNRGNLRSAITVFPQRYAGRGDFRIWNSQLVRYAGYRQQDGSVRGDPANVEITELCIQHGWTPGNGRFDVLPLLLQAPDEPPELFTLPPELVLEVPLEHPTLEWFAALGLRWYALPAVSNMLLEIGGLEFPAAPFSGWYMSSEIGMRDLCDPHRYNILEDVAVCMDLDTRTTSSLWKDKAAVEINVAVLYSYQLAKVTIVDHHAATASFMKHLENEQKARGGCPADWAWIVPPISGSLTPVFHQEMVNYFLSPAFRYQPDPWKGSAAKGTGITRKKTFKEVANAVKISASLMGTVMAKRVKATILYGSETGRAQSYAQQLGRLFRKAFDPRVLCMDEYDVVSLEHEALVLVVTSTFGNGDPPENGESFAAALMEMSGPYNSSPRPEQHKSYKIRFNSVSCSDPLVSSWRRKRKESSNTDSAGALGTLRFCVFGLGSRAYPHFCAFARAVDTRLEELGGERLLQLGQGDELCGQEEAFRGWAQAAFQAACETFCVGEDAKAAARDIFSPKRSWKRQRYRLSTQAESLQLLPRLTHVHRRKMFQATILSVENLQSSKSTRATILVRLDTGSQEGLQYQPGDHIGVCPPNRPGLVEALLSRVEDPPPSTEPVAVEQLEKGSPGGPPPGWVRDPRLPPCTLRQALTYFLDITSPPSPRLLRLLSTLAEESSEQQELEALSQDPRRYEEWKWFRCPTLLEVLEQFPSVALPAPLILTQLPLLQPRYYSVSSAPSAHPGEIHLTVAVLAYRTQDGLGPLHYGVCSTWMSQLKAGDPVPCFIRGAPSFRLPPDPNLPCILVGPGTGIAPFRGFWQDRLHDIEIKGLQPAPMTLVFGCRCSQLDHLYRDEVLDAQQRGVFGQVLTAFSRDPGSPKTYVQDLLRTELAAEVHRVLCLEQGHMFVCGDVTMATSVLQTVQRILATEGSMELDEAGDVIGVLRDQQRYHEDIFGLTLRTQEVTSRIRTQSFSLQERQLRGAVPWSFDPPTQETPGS", "assay": "Inhibition of rat endothelial NOS activity", "summary_of_the_method": "as §1", "units": {"IC50": "µM"}}
{"smiles": "N=C(Nc1ccc2nc(NCCc3ccccn3)sc2c1)c1cccs1", "IC50": 3.4}
{"smiles": "N=C(Nc1ccc2nc(NCCN3CCOCC3)sc2c1)c1cccs1", "IC50": 9.1}
{"smiles": "N=C(Nc1ccc2nc(NCCc3ccc(Br)cc3)sc2c1)c1cccs1", "IC50": 5.2}
{"smiles": "N=C(Nc1ccc2nc(NC3CCN(Cc4ccccc4)CC3)sc2c1)c1cccs1", "IC50": 12.5}
{"organism": "Homo sapiens", "assay": "Selectivity for human nNOS over human eNOS", "summary_of_the_method": "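Ratio of human eNOS IC₅₀ to human nNOS IC₅₀. Each IC₅₀ comes from radiolabelled arginine-to-citrulline conversion, with percent inhibition at 8–12 concentrations.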"}
{"smiles": "COC(=O)c1ccc(CN2CCC(Nc3nc4ccc(NC(=N)c5cccs5)cc4s3)CC2)cc1", "Ratio IC50": 18}
{"smiles": "COc1ccc(CN2CCC(Nc3nc4ccc(NC(=N)c5cccs5)cc4s3)CC2)cc1", "Ratio IC50": 28}
{"smiles": "CCSC(=N)Nc1ccc2sc(N)nc2c1", "Ratio IC50": 3}
{"smiles": "N=C(Nc1ccc2sc(NC3CCN(Cc4ccccc4)CC3)nc2c1)c1cccs1", "Ratio IC50": 40}
{"smiles": "COc1cccc(CN2CCC(Nc3nc4ccc(NC(=N)c5cccs5)cc4s3)CC2)c1", "Ratio IC50": 27}
{"smiles": "N=C(Nc1ccc2nc(NC3CCOCC3)sc2c1)c1cccs1", "Ratio IC50": 8}
{"smiles": "N=C(Nc1ccc2nc(NCCc3ccccn3)sc2c1)c1cccs1", "Ratio IC50": 1}
{"smiles": "N=C(Nc1ccc2sc(N)nc2c1)c1cccs1", "Ratio IC50": 13}
{"smiles": "N=C(Nc1ccc2nc(NC3CCN(CCc4cnc[nH]4)CC3)sc2c1)c1cccs1", "Ratio IC50": 2}
{"smiles": "N=C(Nc1ccc2nc(NCCc3ccc(Br)cc3)sc2c1)c1cccs1", "Ratio IC50": 0.5}
{"smiles": "N=C(Nc1ccc2nc(NC3CCN(Cc4ccccc4)CC3)sc2c1)c1cccs1", "Ratio IC50": 12}
{"target": "Nitric oxide synthase, inducible (Homo sapiens, UniProt P35228)", "assay": "Inhibition of human inducible NOS activity", "summary_of_the_method": "as §2", "units": {"IC50": "µM"}}
{"smiles": "N=C(Nc1ccc2nc(NC3CCOCC3)sc2c1)c1cccs1", "IC50": 64}
{"smiles": "N=C(Nc1ccc2nc(NCCc3ccccn3)sc2c1)c1cccs1", "IC50": 13}
{"smiles": "N=C(Nc1ccc2sc(N)nc2c1)c1cccs1", "IC50": 79}
{"smiles": "N=C(Nc1ccc2nc(NCCN3CCOCC3)sc2c1)c1cccs1", "IC50": 37}
{"smiles": "N=C(Nc1ccc2nc(NCCc3ccc(Br)cc3)sc2c1)c1cccs1", "IC50": 75}
{"smiles": "N=C(Nc1ccc2nc(NC3CCN(Cc4ccccc4)CC3)sc2c1)c1cccs1", "IC50": 14}
{"smiles": "CCSC(N)=Nc1ccc2sc(N)nc2c1", "IC50": 97}
